# ChEMBL document CHEMBL1127450, “Synthesis and antiviral activity evaluation of some aminoadamantane derivatives” (1994)
# How the values were obtained:
# Format in all cases: functional
# HeLa [1] = test: tested for minimum inhibitory concentration required to cause a microscopically detectable alteration of normal cell morphology by 50% on HeLa cell line; details: Homo sapiens
# How it was run: (§1)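 HeLa (human epithelial), MDCK (Madin-Darby canine kidney) or Vero (African green monkey kidney) cells were scored by microscopy. The value is the minimum concentration that causes a detectable alteration of normal cell morphology. Values are averages of at least two separate experiments.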
# CCRF-CEM [2] = test: Tested for minimum inhibitory concentration required to reduce virus-induced cytopathicity by 50% on CEM cell line infected with HIV-2 virus; details: Homo sapiens
# Vero [3] = test: Tested for minimum inhibitory concentration required to cause a microscopically detectable alteration of normal cell morphology by 50% on vero cell line; details: Chlorocebus sabaeus; how it was run: as §1
# MDCK [4] = test: Tested for minimum inhibitory concentration required to cause a microscopically detectable alteration of normal cell morphology by 50% on MDCK cell line; details: Canis lupus familiaris; how it was run: as §1
# HeLa [5] = test: Tested for minimum inhibitory concentration required to reduce virus-induced cytopathicity by 50% on HeLa cell line infected with RSV virus; details: Homo sapiens
# How it was run: (§2)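 HeLa (human epithelial), MDCK (Madin-Darby canine kidney) or Vero (African green monkey kidney) cells were infected with the stated virus. The value is the concentration that reduces virus-induced cytopathicity by 50%. Values are averages of at least two separate experiments.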
# HEF [6] = test: Tested for minimum inhibitory concentration required to reduce virus-induced cytopathicity by 50% on HEF cell line infected with HSV-2 virus; details: Homo sapiens
# How it was run: (§3)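 Human embryonic skin-muscle fibroblasts (HEF) were infected with the stated virus. The value is the concentration that reduces virus-induced cytopathicity by 50%. Values are averages of at least two separate experiments.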
# Vero [7] = test: Tested for minimum inhibitory concentration required to reduce virus-induced cytopathicity by 50% on vero cell line infected with parainfluenza 3 virus; details: Chlorocebus sabaeus; how it was run: as §2
# Vero [8] = test: Tested for minimum inhibitory concentration required to reduce virus-induced cytopathicity by 50% on vero cell line infected with Reo 1 virus; details: Chlorocebus sabaeus; how it was run: as §2
# MDCK [9] = test: Tested for minimum inhibitory concentration required to reduce virus-induced cytopathicity by 50% on MDCK cell line infected with influenza B virus; details: Canis lupus familiaris; how it was run: as §2
# HeLa [10] = test: Tested for minimum inhibitory concentration required to reduce virus-induced cytopathicity by 50% on HeLa cell line infected with polio 1 virus; details: Homo sapiens; how it was run: as §2
# HEF [11] = test: Tested for minimum inhibitory concentration required to reduce virus-induced cytopathicity by 50% on HEF cell line infected with vesicular stomatitis virus; details: Homo sapiens; how it was run: as §3
# HEF [12] = test: Tested for minimum inhibitory concentration required to reduce […] by 50% on HEF cell line; details: Homo sapiens
# How it was run: (§4)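 Human embryonic lung fibroblasts (HEF) were used for cell proliferation. The value is the concentration that reduces cell proliferation by 50%. Values are averages of at least two separate experiments.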
# MDCK [13] = test: Tested for minimum inhibitory concentration required to reduce virus-induced cytopathicity by 50% on MDCK cell line infected with influenza A virus; details: Canis lupus familiaris; how it was run: as §2
# CCRF-CEM [14] = test: Tested for minimum inhibitory concentration required to reduce virus-induced cytopathicity by 50% was evaluated on CEM cell line infected with HIV-1 virus; details: Homo sapiens
# Vero [15] = test: Tested for minimum inhibitory concentration required to reduce virus-induced cytopathicity by 50% on vero cell line infected with semliki forest virus; details: Chlorocebus sabaeus; how it was run: as §2
# HEF [16] = test: Tested for minimum inhibitory concentration required to cause a microscopically detectable alteration of normal cell morphology by 50% on HEF cell line; details: Homo sapiens
# How it was run: (§5)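 Human embryonic skin-muscle fibroblasts (HEF) were used. The value is the minimum concentration that causes a microscopically detectable alteration of normal cell morphology. Values are averages of at least two separate experiments.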
# HEF [17] = test: Tested for minimum inhibitory concentration required to reduce virus-induced cytopathicity by 50% on HEF cell line infected with thymidine kinase-deficient herpes simplex virus type 1 (TK-HSV-1); details: Homo sapiens; how it was run: as §3
# Vero [18] = test: Tested for minimum inhibitory concentration required to reduce virus-induced cytopathicity by 50% on vero cell line infected with sindbis virus; details: Chlorocebus sabaeus; how it was run: as §2
# HEF [19] = test: Tested for minimum inhibitory concentration required to reduce virus-induced cytopathicity by 50% on HEF cell line infected with vaccinia virus; details: Homo sapiens; how it was run: as §3
# HEF [20] = test: Tested for minimum inhibitory concentration required to reduce virus-induced cytopathicity by 50% on HEF cell line infected with HSV-1 virus; details: Homo sapiens; how it was run: as §3
# CCRF-CEM [21] = test: Tested for minimum inhibitory concentration required to reduce virus-induced cell viability by 50% on CEM cell line; details: Homo sapiens
# Vero [22] = test: Tested for minimum inhibitory concentration required to reduce virus-induced cytopathicity by 50% on vero cell line infected with coxsackie B4 virus; details: Chlorocebus sabaeus; how it was run: as §2
# CCRF-CEM [23] = test: tested for minimum inhibitory concentration required to reduce virus-induced cytopathicity by 50% on CEM cell line infected with HIV-2 virus; details: Homo sapiens
# CCRF-CEM [24] = test: tested for minimum inhibitory concentration required to reduce virus-induced cytopathicity by 50% was evaluated on CEM cell line infected with HIV-1 virus; details: Homo sapiens
# CCRF-CEM [25] = test: tested for minimum inhibitory concentration required to reduce virus-induced cell viability by 50% on CEM cell line; details: Homo sapiens
# HEF [26] = test: tested for minimum inhibitory concentration required to reduce […] by 50% on HEF cell line; details: Homo sapiens; how it was run: as §4
# HeLa [27] = test: tested for minimum inhibitory concentration required to reduce virus-induced cytopathicity by 50% on HeLa cell line infected with polio 1 virus; details: Homo sapiens; how it was run: as §2
# HEF [28] = test: tested for minimum inhibitory concentration required to cause a microscopically detectable alteration of normal cell morphology by 50% on HEF cell line; details: Homo sapiens; how it was run: as §5
# Vero [29] = test: tested for minimum inhibitory concentration required to reduce virus-induced cytopathicity by 50% on vero cell line infected with coxsackie B4 virus; details: Chlorocebus sabaeus; how it was run: as §2
# MDCK [30] = test: tested for minimum inhibitory concentration required to cause a microscopically detectable alteration of normal cell morphology by 50% on MDCK cell line; details: Canis lupus familiaris; how it was run: as §1
# Vero [31] = test: tested for minimum inhibitory concentration required to reduce virus-induced cytopathicity by 50% on vero cell line infected with semliki forest virus; details: Chlorocebus sabaeus; how it was run: as §2
# Vero [32] = test: tested for minimum inhibitory concentration required to reduce virus-induced cytopathicity by 50% on vero cell line infected with sindbis virus; details: Chlorocebus sabaeus; how it was run: as §2
# HEF [33] = test: tested for minimum inhibitory concentration required to reduce virus-induced cytopathicity by 50% on HEF cell line infected with HSV-2 virus; details: Homo sapiens; how it was run: as §3
# HEF [34] = test: tested for minimum inhibitory concentration required to reduce virus-induced cytopathicity by 50% on HEF cell line infected with vesicular stomatitis virus; details: Homo sapiens; how it was run: as §3
# Vero [35] = test: tested for minimum inhibitory concentration required to reduce virus-induced cytopathicity by 50% on vero cell line infected with Reo 1 virus; details: Chlorocebus sabaeus; how it was run: as §2
# HEF [36] = test: tested for minimum inhibitory concentration required to reduce virus-induced cytopathicity by 50% on HEF cell line infected with vaccinia virus; details: Homo sapiens; how it was run: as §3
# Vero [37] = test: tested for minimum inhibitory concentration required to cause a microscopically detectable alteration of normal cell morphology by 50% on vero cell line; details: Chlorocebus sabaeus; how it was run: as §1
# HeLa [38] = test: Tested for minimum inhibitory concentration required to cause a microscopically detectable alteration of normal cell morphology by 50% on HeLa cell line; details: Homo sapiens; how it was run: as §1
# Vero [39] = test: Tested for minimum inhibitory concentration required to reduce virus-induced cytopathicity by 50% on vero cell line infected with semliki forest; details: Chlorocebus sabaeus; how it was run: as §2
# Vero [40] = test: Tested for minimum inhibitory concentration required to cause a microscopically detectable alteration of normal cell morphology by 50% on Vero cell line; details: Chlorocebus sabaeus; how it was run: as §1
SMILES,MIC50 (HeLa [1]),MIC50 (CCRF-CEM [2]),MIC50 (MDCK [4]),MIC50 (HeLa [5]),MIC50 (HEF [6]),MIC50 (Vero [7]),MIC50 (Vero [8]),MIC50 (MDCK [9]),MIC50 (HeLa [10]),MIC50 (HEF [11]),MIC50 (HEF [12]),MIC50 (MDCK [13]),MIC50 (CCRF-CEM [14]),MIC50 (HEF [16]),MIC50 (HEF [17]),MIC50 (Vero [18]),MIC50 (HEF [19]),MIC50 (HEF [20]),MIC50 (CCRF-CEM [21]),MIC50 (Vero [22]),other results
CCN1CCCC12C1CC3CC(C1)CC2C3 (stereo not drawn),> 400 µg/mL,> 200 µg/mL,> 200 µg/mL,> 200 µg/mL,> 400 µg/mL,> 400 µg/mL,> 400 µg/mL,> 200 µg/mL,> 400 µg/mL,≥ 400 µg/mL,> 200 µg/mL,2.4 µg/mL,> 200 µg/mL,> 400 µg/mL,≥ 400 µg/mL,> 400 µg/mL,> 400 µg/mL,> 400 µg/mL,> 200 µg/mL,> 400 µg/mL,MIC50 (Vero [3]): > 400 µg/mL; MIC50 (Vero [15]): > 400 µg/mL
C1CN(CC2CC2)C2(C1)C1CC3CC(C1)CC2C3 (stereo not drawn),> 400 µg/mL,–,–,≥ 150 µg/mL,–,> 400 µg/mL,–,> 100 µg/mL,–,–,–,≥ 40 µg/mL,–,–,≥ 400 µg/mL,–,–,300 µg/mL,–,–,MIC50 (CCRF-CEM [23]): > 200 µg/mL; MIC50 (CCRF-CEM [24]): > 200 µg/mL; MIC50 (CCRF-CEM [25]): > 200 µg/mL; MIC50 (HEF [26]): > 200 µg/mL; MIC50 (HeLa [27]): > 400 µg/mL; MIC50 (HEF [28]): > 400 µg/mL; MIC50 (Vero [29]): > 400 µg/mL; MIC50 (MDCK [30]): 100 µg/mL; MIC50 (Vero [31]): > 400 µg/mL; MIC50 (Vero [32]): > 400 µg/mL; MIC50 (HEF [33]): > 400 µg/mL; MIC50 (HEF [34]): 150 µg/mL; MIC50 (Vero [35]): > 400 µg/mL; MIC50 (HEF [36]): 100 µg/mL; MIC50 (Vero [37]): > 400 µg/mL
NCC1CC12C1CC3CC(C1)CC2C3 (stereo not drawn),–,> 8 µg/mL,20 µg/mL,≥ 15 µg/mL,> 20 µg/mL,> 20 µg/mL,> 20 µg/mL,> 20 µg/mL,> 10 µg/mL,> 20 µg/mL,28 µg/mL,0.8 µg/mL,> 8 µg/mL,40 µg/mL,> 20 µg/mL,> 20 µg/mL,> 20 µg/mL,> 20 µg/mL,14 µg/mL,> 20 µg/mL,MIC50 (Vero [3]): 40 µg/mL; MIC50 (HeLa [38]): 20 µg/mL; MIC50 (Vero [39]): > 20 µg/mL
CNC1CC12C1CC3CC(C1)CC2C3 (stereo not drawn),–,> 8 µg/mL,100 µg/mL,> 150 µg/mL,> 70 µg/mL,> 70 µg/mL,> 70 µg/mL,> 100 µg/mL,> 100 µg/mL,> 40 µg/mL,90 µg/mL,1.2 µg/mL,> 8 µg/mL,100 µg/mL,> 40 µg/mL,> 70 µg/mL,> 70 µg/mL,> 70 µg/mL,75 µg/mL,> 70 µg/mL,MIC50 (Vero [40]): 100 µg/mL; MIC50 (HeLa [38]): 200 µg/mL; MIC50 (Vero [15]): > 70 µg/mL
